Screening data: PubChem, several laboratories
Diaph act CS: compounds boosting diaphorase resazurin reduction – biochemical, uHTS, resorufin fluorescence, counter-screen for diaphorase-coupled primary assays, primary screen | actives 0.005% (n = 190,000) | Diaphorase/resazurin coupled assay, 16 min; hits give high values; 1 = vehicle wells, 0 = NADH-free wells | activation factor at 20 µM;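 active = diaphorase activity raised at least twofold by the compound at 20 µM; inactive = activation factor below 2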
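Assay system: Purified diaphorase enzyme from Clostridium kluyveri | Amount: Enzyme 0.07 U/mL final | Dosing: Compound 20 µM once, DMSO 1% | Timing: 16 min reaction at room temperature | Detection: Fluorescence, excitation 544 nm and emission 590 nm | Evaluation: Higher resorufin formation from activation or reduction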
p47phox inh: p47phox/p22phox peptide binding inhibitors, primary screen, biochemical, uHTS, NADPH oxidase regulatory subunit | Neutrophil cytosol factor 1 (Homo sapiens), P14598 | fluorescence polarization, 2 h | inhibition, % at 24.7 µM | actives 0.53% (n = 220,000) | AID 1274, 2008;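 also: 0% = p47phox with labelled peptide and 100% = labelled peptide alone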
Hck-Nef inh: inhibitors of Nef-activated human Hck kinase, primary screen, biochemical, Z-Lyte FRET, 384-well, Hck-YEEI; actives 0.68% (n = 220,000); Recombinant Hck-YEEI plus Nef, Z-Lyte FRET kinase assay; AID 463187, 2010; inhibition, % at 20 µM;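 active = Hck-Nef kinase inhibition above about 50%, limit read from the data; inactive = inhibition below that limit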;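 also: 0% = DMSO with Hck plus Nef and 100% = Hck alone without Nef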
Target sequence (P08631 whole entry, looked up): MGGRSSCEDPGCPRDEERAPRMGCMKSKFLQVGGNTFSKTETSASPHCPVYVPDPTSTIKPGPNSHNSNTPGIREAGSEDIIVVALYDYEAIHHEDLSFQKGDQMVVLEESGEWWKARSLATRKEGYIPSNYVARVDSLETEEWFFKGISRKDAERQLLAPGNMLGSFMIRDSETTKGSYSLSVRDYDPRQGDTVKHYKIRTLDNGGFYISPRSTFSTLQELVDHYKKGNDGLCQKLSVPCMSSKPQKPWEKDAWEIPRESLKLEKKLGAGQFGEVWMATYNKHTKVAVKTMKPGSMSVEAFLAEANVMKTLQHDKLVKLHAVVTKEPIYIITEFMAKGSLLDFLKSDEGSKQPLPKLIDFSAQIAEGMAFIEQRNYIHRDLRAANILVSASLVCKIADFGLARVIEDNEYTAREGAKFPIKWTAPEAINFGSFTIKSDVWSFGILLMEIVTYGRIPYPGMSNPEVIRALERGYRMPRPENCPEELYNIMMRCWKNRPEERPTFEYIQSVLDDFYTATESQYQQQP
eIF4E 4G PPI: eIF4E–eIF4G protein interaction inhibitors, primary screen, biochemical, uHTS, TR-FRET, eIF4GI fragment. TR-FRET eIF4E-eIF4GI(517-606) binding, 2 h. inhibition, % at 21.7 µM. actives 0.37% (n = 220,000);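 also: 0% = full FRET control wells and 100% = background wells lacking eIF4GI fragment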
14-3-3 Bad inh: inhibitors of 14-3-3 zeta/Bad binding, primary screen, biochemical, TR-FRET, bovine 14-3-3 zeta | 14-3-3 protein zeta/delta (Bos taurus), P63103 | TR-FRET 14-3-3zeta/Dy647-pBad peptide displacement, 1 h | inhibition, % at 21.7 µM | actives 0.71% (n = 220,000) | AID 781, 2007;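 active = inhibition above about 70%, limit read from the data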;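 also: 0% = full 14-3-3 plus peptide FRET controls and 100% = background without 14-3-3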
Hck-Nef confirm: retest of Hck:Nef kinase inhibitor hits, confirmation, biochemical, Z-Lyte FRET, 384-well, p-Tyr peptide counterscreen. Recombinant Hck-YEEI:Nef, Z-Lyte FRET kinase assay. actives 28% (n = 1,300). calls only at 10 µM. AID 463188, 2010. shares compounds with Hck-Nef inh;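 active = average inhibition of at least 50%, with Z-scores no higher than 3 in both the phospho-tyrosine peptide and fluorescence counterscreens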
* hit, by the source's call; i = inactive; . = not tested or not shown; + = active, no number; [ ] = dose if it differs, or a comment. An excerpt weighted towards active compounds, which were near 2% of everything screened.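 The calls were made as follows, unless noted: active = inhibition above about 30% (limit read from the data); inactive = the rest.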

SMILES	Diaph act CS	p47phox inh	Hck-Nef inh	eIF4E 4G PPI	14-3-3 Bad inh	Hck-Nef confirm
Cc1ccc(C(=O)NC(C)c2nc3ccccc3n2CC(=O)Nc2c(C)cc(C)cc2C)cc1 (configuration not stated)	.	11	57*	9	25	i
Clc1ccccc1Sc1ccc(-c2ccccn2)s1	.	0	-1	-10	-10	.
O=C(CCc1ccccc1)NNC(=O)COc1ccccc1	0.9	-3	1	-7	4	.
COc1cccc(OC)c1OCCCN1CCOCC1	0.5	-9	5	0	45	.
COc1cc(/C=N/NC(=O)c2ccncc2)ccc1OCc1cnc(Cl)s1	1.1	6	21	1	2	.
Cn1cccc1Cc1nnc(SCC(=O)N2CCCC2)n1CCc1ccccc1	1	3	0	2	5	.
COc1cc(/C=C2/C(=N)N3C(c4ccccc4)=CSC3=NC2=O)ccc1OCC(=O)O	.	-53	79*	4	6	+
CCN(CC)C(=S)SCC(=O)Nc1ncc2c(n1)CCCC2=O	.	-3	8	0	1	.
CC1=CC(C)(C)Nc2ccc(Cc3ccc4c(c3)C(C)=CC(C)(C)N4)cc21	.	20	-3	9	1	.
C=CCc1ccc(OCCOCCOc2cccc3ccc(C)nc23)c(OC)c1	0.8	-3	1	10	74*	.
COc1ccc(Nc2nc(-c3ccc4c(c3)NC(=O)CO4)cs2)cc1	0.9	-8	-2	2	-5	.
Cc1cccn2c(=O)c3cc(C(=O)O)n(C)c3nc12	1	-15	52*	6	8	i
Cc1cccc(-n2cnc(C(=O)N/N=C\c3ccc(Br)cc3)c2)n1	0.9	-3	80*	-28	49	i
Cc1c(-n2c(O)c(C3=c4ccccc4=NC3=O)sc2=S)c(=O)n(-c2ccccc2)n1C	1	19	100*	6	40	+
Cc1nc(C)c(C(=O)O)c(-c2cccs2)c1C(=O)O	.	1	14	-5	-1	.
CCC(Sc1nc2ccccc2c2nc3ccccc3n12)C(=O)NCc1ccco1 (configuration not stated)	0.9	23	70*	8	78*	+
CCOc1ccccc1OCCn1nnc2ccccc21	0.9	-5	4	9	82*	.
CCC(=O)Nc1ccc(/C(C)=N\NS(=O)(=O)c2ccc(C)cc2)cc1	1	170*	1	-12	-9	.
CCCC(c1nnnn1C1CCCC1)N1CCN(c2ccccc2F)CC1 (configuration not stated)	0.9	-5	8	1	81*	.
Cn1cnc(S(=O)(=O)Nc2ccc(OC(F)F)cc2)c1	.	-8	7	-6	3	.
O=c1nc(SCc2c(F)cccc2Cl)nc(-c2ccccc2)[nH]1	.	-22	35	7	0	.
O=C(O)/C=C/c1ccc(O)c(O)c1	0.5	2	-6	2	-5	.
O=C(C1CCCCC1)N1CCN(c2ccnc3cc(Cl)ccc23)CC1	.	-10	18	-4	-1	.
Cc1ccc(C(=O)O/N=C2\CCCc3ccccc32)cc1	0.9	-4	2	2	7	.
CC1=CC2=NC(=O)/C(=C\c3cc(C)n(-c4cccc(Cl)c4)c3C)C(=N)N2O1	0.8	-42	2	0	-2	.
SMILES	Diaph act CS	p47phox inh	Hck-Nef inh	eIF4E 4G PPI	14-3-3 Bad inh	Hck-Nef confirm
O=C(Nc1ccc(-c2cnco2)cc1)c1ccccc1	.	-3	-2	0	-7	.
O=C(Oc1ccc2c(-c3ccccc3)cc(=O)oc2c1)c1cccs1	0.9	-9	4	6	-15	.
CC1(C)Cc2nc(N3CCCC3)c(C#N)cc2CO1	1	4	74*	-2	-4	i
COc1ccc(N=Nc2c(C)[nH][nH]c2=O)cc1	1	-3	60*	4	-2	i
O=C(N=Nc1c(O)[nH]c2ccc(Br)cc12)c1cc(-c2cccs2)nc2ccccc12	1	60*	163*	12	86*	i
O=C(O)CC(c1cccc([N+](=O)[O-])c1)N1Cc2ccccc2C1=O (configuration not stated)	0.9	3	-5	3	3	.
C=CCN(c1ccccc1C(=O)O)S(=O)(=O)c1ccc(C)cc1	.	-5	21	-3	-8	.
Cc1ccc(Nc2nc(=O)c3cc([N+](=O)[O-])ccc3s2)cc1	.	4	57*	1	25	i
CCOCCCNC(=O)C(NC(=O)c1ccc(NC(C)=O)cc1)c1ccc(C)cc1 (configuration not stated)	0.9	-7	1	3	8	.
Cc1cc(C)nc(/N=c2/ssnc2Cl)c1	0.7	-1	0	4	25	.
CC(C)Sc1nc(-c2cccs2)nc2c1c(=O)n(C)c(=O)n2C	1	-1	53*	0	-4	.
COc1cc(-c2ccc(Nc3ccccc3C(=O)O)c(OC)c2)ccc1Nc1ccccc1C(=O)O	.	-2	94*	78*	97*	+
CC(=O)N(C(C)=O)c1ncnc2c1c(-c1ccc(Cl)cc1)nn2C(C)(C)C	1	-11	74*	-6	-2	i
COc1cc(C(=O)N2CCN(Cc3ccccc3C(F)(F)F)CC2)cc(OC)c1OC	0.8	-2	0	1	35	.
CCC(C)Nc1nc(-c2ccc3c(c2)NC(=O)CO3)cs1 (configuration not stated)	0.8	-13	0	11	81*	.
O=[N+]([O-])c1ccc2ncnc(Nc3ccc4c(c3)OCCO4)c2c1	1.1	12	12	-2	-2	.
O=c1cc(C(F)(F)F)[nH]c2ccccc12	.	-7	50*	8	7	i
Nc1ccc(N2CCCCCC2)cc1	0.6	20	-3	3	80*[fluorescence artefact?]	.
Cc1[nH]c2ccccc2c1C(=O)CN1CC(C)OC(C)C1 (configuration not stated)	.	3	7	-4	-20	.
CCC1C/C(=C/c2ccco2)C(=O)/C(=C/c2ccco2)C1 (configuration not stated)	0.8	-37	62*	5	-9	.
